Test [1] concerns the target T1, Serotonin 2 (5-HT2) receptor (Rattus norvegicus, UniProt P30994+P08909+P14842). Briefly: Compound was evaluated for binding affinity towards 5-hydroxytryptamine 2 receptor in rat anterior cortex using [3H]ketanserin as radioligand. Summed up:
(§1)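 Competition binding against the named radioligand on the native tissue membranes shown, radioligand at roughly its K_D for the binding system; procedures otherwise follow earlier published methods.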

The target of test [2] is T1, Serotonin 2 (5-HT2) receptor. Briefly: Compound was evaluated for binding affinity towards 5-hydroxytryptamine 2 receptor in rat anterior cortex using [125I]DOI as radioligand. The procedure, abridged:
as §1

The target in test [3] is T2, 5-hydroxytryptamine receptor 1A (Rattus norvegicus, UniProt P19327).
T2 sequence (P19327 whole entry): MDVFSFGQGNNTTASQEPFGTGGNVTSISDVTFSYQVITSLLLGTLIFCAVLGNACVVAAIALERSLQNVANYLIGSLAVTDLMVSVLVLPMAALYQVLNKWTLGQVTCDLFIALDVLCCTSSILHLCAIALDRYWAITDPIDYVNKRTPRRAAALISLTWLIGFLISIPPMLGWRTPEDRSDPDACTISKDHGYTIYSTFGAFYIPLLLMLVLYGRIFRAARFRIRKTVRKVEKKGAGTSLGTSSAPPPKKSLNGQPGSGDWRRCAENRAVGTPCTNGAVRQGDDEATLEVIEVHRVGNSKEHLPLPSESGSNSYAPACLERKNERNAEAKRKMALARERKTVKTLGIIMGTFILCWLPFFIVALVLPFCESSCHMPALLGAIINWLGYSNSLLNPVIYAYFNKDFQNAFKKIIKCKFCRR
As to the kind of experiment: Compound was evaluated for binding affinity towards 5-hydroxytryptamine 1A receptor in rat cortex using [3H]-8-OH-DPAT as radioligand. Summed up: as §1

`Cn1cc(CCN)c2c3c(ccc21)OCCC3`: the values for the IC50 in test [1] and in test [2] were 800 nM and 14 nM, respectively.

On to `CN(C)CCc1c[nH]c2cc3c(cc12)OCCC3`, for which the IC50 (commonly the concentration needed to halve the response being measured) in test [3] is 1200 nM; in test [1] it was 5900 nM; in test [2], 920 nM.

In test [3], `COc1ccc2[nH]cc(CCN(C)C)c2c1` [MEBUFOTENIN] came in with an IC50 of 11 nM.

Consider `CN(C)CCc1cn(C)c2ccc3c(c12)CCCO3`, for which the IC50 amounted to 5400 nM in test [3], 1000 nM in test [1] and 81 nM in test [2].

With `NCCc1c[nH]c2ccc3c(c12)CCCO3`, the IC50 in test [3] is 610 nM; in test [1] it was 2200 nM; in test [2] it was 14 nM.

Source of the values: ChEMBL document CHEMBL1125301, “1-(2-Aminoethyl)-3-methyl-8,9-dihydropyrano[3,2-e]indole: a rotationally restricted phenolic analog of the neurotransmitter serotonin and agonist selective for serotonin (5-HT2-type) receptors” (J Med Chem, 1992).
